# Source: PubChem BioAssay
# MrgX1 antagonist = antagonists of human MrgX1 receptor. Q96LB2. MRGX1-HEK293 calcium flux, Fluo-4, BAM8-22 antagonism; active compounds read low. B-score at 10 µM. 310,000 tested, 1.3% active. AID 588676;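 active = calcium-response B-score plate-corrected more than 3 library SD below zero, starting fluorescence within 5 deviations, no agonist response on first addition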;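 note: peak minus trough fluorescence over baseline after final BAM8-22 challenge near maximal dose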
# Target sequence (Q96LB2 whole entry, looked up): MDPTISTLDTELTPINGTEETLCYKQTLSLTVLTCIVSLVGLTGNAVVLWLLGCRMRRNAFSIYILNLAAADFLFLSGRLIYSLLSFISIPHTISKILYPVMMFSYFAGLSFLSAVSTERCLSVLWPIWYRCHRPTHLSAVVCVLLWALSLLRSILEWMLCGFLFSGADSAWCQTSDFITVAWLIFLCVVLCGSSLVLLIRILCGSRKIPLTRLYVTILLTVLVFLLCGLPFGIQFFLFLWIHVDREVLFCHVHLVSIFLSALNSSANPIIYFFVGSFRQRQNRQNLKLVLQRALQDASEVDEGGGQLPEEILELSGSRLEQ
# RGS4 block = human RGS4 inhibition; 310,000 tested, 0.45% active; AID 463165; P49798; B-score at 10 µM; HEK293 M3R/RGS4 inducible, Fluo-4 calcium flux; active compounds read high; triggered by carbachol at its EC20;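 active = B-score, a plate-corrected calcium signal, over three deviations above library mean, with baseline fluorescence within five deviations of library mean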;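 note: RGS4 expression induced by doxycycline in cells with stable M3 receptor; B-score is computed from the integrated fluorescence ratio over baseline after carbachol; higher B-score means a larger calcium signal and so more RGS4 inhibition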
# Target sequence (P49798 whole entry, looked up): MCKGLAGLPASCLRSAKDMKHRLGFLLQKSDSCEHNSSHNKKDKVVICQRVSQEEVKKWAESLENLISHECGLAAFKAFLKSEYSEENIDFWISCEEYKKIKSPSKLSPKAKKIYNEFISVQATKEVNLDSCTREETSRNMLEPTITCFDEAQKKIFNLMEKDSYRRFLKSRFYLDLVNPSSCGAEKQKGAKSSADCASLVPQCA
# MrgX1 ag = agonists of human MrgX1 receptor | 310,000 tested, 0.44% active | Q96LB2 | MrgX1-HEK293 cells, Fluo-4 calcium fluorescence, agonist mode; active compounds read high | B-score at 10 µM;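 active = calcium response B-score plate-corrected fluorescence ratio at least 3 library SD, with starting fluorescence B-score inside 5 SD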
#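 Assay system: stable human MrgX1 HEK293 cell line. Quantity: 15,000 cells per well. Schedule: cells plated overnight, dye loaded 0.5 h 37 °C, 0.5 h room temperature. Detection: Fluo-4 NW calcium-flux fluorescence, kinetic read. Read-out basis: peak-minus-minimum fluorescence over baseline, converted to B scores. Control set: positive and negative control wells on each plate.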
# MrgX1 PAM = human MrgX1 positive allosteric modulation, primary screen; AID 588675; Q96LB2; 310,000 tested, 0.63% active; B-score at 10 µM; MrgX1-HEK293, Fluo-4 calcium flux, FDSS; active compounds read high;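 active = plate-corrected calcium response at least 3 library SD above typical, normal starting fluorescence, not activating the receptor alone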;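 note: compound read alongside a low EC10 to EC30 dose of BAM8-22 agonist; peak minus trough fluorescence over baseline measured at the second addition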
# RGS4 pot = potentiators or activators of RGS4 | HEK293 M3R/inducible RGS4, carbachol calcium flux Fluo4; active compounds read low | B-score at 10 µM | 310,000 tested, 0.92% active | AID 463111;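 active = B-score of the integrated calcium signal more than 4 SD below the library mean, with starting fluorescence not abnormally high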;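 note: negative B-score means reduced calcium response which marks RGS4 activation or potentiation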
#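 System – HEK293 FlpIn-TREx cells, stable M3R, doxycycline-inducible RGS4 · Reagent – ECmax carbachol challenge · Times – compound preincubation 20 min at room temperature before agonist · Technique – Fluo4 fluorescence kinetic imaging of calcium · Measure – B score of integrated Fluo4 ratio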
# MrgX1 ag reconf = reconfirmed activator of human MrgX1 receptor signaling; MrgX1-HEK293, Fluo-4 calcium fluorescence, FDSS; AID 602412; activation, % at 10 µM; shares compounds with MrgX1 ag; 600 tested, 78% active;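 active = calcium signal rise, corrected for plate position, at least 3 library SD high, with starting brightness within 5 such deviations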
# HEK293 Ca flux = MrgX1 antagonist counter-screen hit in parental HEK293 cells | fluorescence ratio F(max-min)/F0 at 10 µM | shares compounds with MrgX1 antagonist | 4,000 tested, 2% active | AID 624111 | Fluo-4 calcium fluorescence, FDSS;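 active = duplicate-averaged calcium fluorescence ratio at least three times the standard deviation of buffer wells, a nonspecific response in parental cells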
# HEK293 Ca counter = counter-screen for MrgX1 allosteric activators: effect in parental HEK293 cells; parental HEK293 calcium flux, Fluo-4 fluorescence ratio; active compounds read high; shares compounds with MrgX1 antagonist; 4,000 tested, 0.4% active; fluorescence ratio F(max-min)/F0 at 10 µM;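 active = calcium fluorescence ratio, averaged over duplicates, at least 3 SD of the buffer-well ratio, meaning a nonspecific response in receptor-free cells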;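 note: untransfected parental HEK293 lacking MrgX1 used as counterscreen for MrgX1 allosteric activators; fluorescence change taken during the second addition on a kinetic imager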
# HEK293 Ca cntr2 = counter-screen for MrgX1 activators: effect in parental HEK293 cells. fluorescence ratio F(max-min)/F0 at 10 µM. AID 624115. 4,000 tested, 8.7% active. shares compounds with MrgX1 antagonist. Fluo-4 calcium fluorescence (FDSS); active compounds read high;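 active = calcium fluorescence ratio at least three times the spread of buffer wells, meaning a non-specific response in parental cells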
# * hit, by the source's call; i = inactive; . = no result given. In the library only some 3.5% were active in any assay of this set; here they are far more common.
SMILES,MrgX1 antagonist,RGS4 block,MrgX1 ag,MrgX1 PAM,RGS4 pot,MrgX1 ag reconf,HEK293 Ca flux,HEK293 Ca counter,HEK293 Ca cntr2
COc1ccc(Br)cc1CSC(=N)N,i,i,34.1*,i,i,147.8%*,i,i,i
COc1ccc2nc(Nc3nc(CSc4nc5ccccc5[nH]4)cc(=O)[nH]3)nc(C)c2c1,i,i,i,i,i,.,.,.,.
CCOc1cc(/C=C2/SC(=S)N(Cc3ccccc3)C2=O)ccc1O,i,i,i,i,i,.,.,.,.
CCCOc1ccc(C(=O)N/N=C/c2c[nH]c3ccc(Br)cc23)cc1,i,i,i,i,i,.,.,.,.
COC(=O)C1=C(C)OC(N)=C(C#N)C1c1ccccc1F (centres undefined),i,i,27.1*,i,i,170.4%*,i,i,64.3*
OC(C#Cc1ccccn1)c1cccs1 (centres undefined),i,i,44.1*,i,i,i,i,i,i
N#CC1=C(N)Oc2cc(O)ccc2C1c1cccs1 (centres undefined),i,i,28.5*,i,i,i,i,i,i
Cn1c(=O)c(=O)n(C)c2cc(N3CCOCC3)c(NS(=O)(=O)c3ccc(F)c(Cl)c3)cc21,i,i,i,i,i,.,.,.,.
COc1cccc(-c2nnc(NC(=O)c3ccc(S(=O)(=O)N4CCOCC4)cc3)o2)c1,i,i,i,i,i,.,.,.,.
COC(=O)C1=C(CSc2nc3c(cc2C#N)CN(C)CC3)OC(N)=C(C#N)C1c1ccccc1F (centres undefined),i,i,41.8*,i,i,265.4%*,i,i,56.6*
COc1ccc(C2/C(=C(/O)c3ccccc3)C(=O)C(=O)N2CO)cc1 (centres undefined),i,i,i,i,i,.,.,.,.
CCCc1[nH]n(-c2nc3ccccc3s2)c(=O)c1C=NCC(C)C,i,i,29.4*,i,i,226.5%*,i,i,59*
Cc1[nH]c2ccccc2c1SCc1n[nH]c(=S)n1C,i,i,i,i,i,.,.,.,.
CC(C)(C)Nc1c2ccccc2nc2ccccc12,i,i,35.2*,i,i,156.8%*,i,i,i
CCOc1ccc(N/C(N)=N/c2nc(C)cc(C)n2)cc1,i,i,142*,i,i,434.3%*,i,i,94.4*
Cc1ccccc1/C=C/C(=O)N1CCOCC1,i,i,i,i,i,.,.,.,.
COc1ccccc1Oc1ccnc2cc(Cl)ccc12,i,i,30.1*,i,i,102.7%*,i,i,i
O=C1NC(Nc2ccccn2)(C(F)(F)F)C(=O)N1c1ccc(F)cc1 (centres undefined),i,i,32.2*,i,i,206.6%*,i,i,54.3*
Cc1nn(C)cc1/C=N/NC(=O)C1(O)c2ccccc2-c2ccccc21,i,i,i,i,i,.,.,.,.
COc1cc(/C=C2/C(=N)N3C(SC)=NSC3=NC2=O)ccc1OC(=O)c1ccco1,i,i,70.9*,i,i,227.4%*,i,i,48.4*
CCOC(=O)C1CCCN(CCCc2ccccc2)C1 (centres undefined),i,i,i,i,i,.,.,.,.
CN(C)S(=O)(=O)c1ccc(NC(=O)CN2CCC(Cc3ccccc3)CC2)cc1,i,i,i,i,i,.,.,.,.
CC(=O)Nc1cccc(NC(=S)Nc2cccc(Cl)c2C)c1,i,i,i,i,i,.,.,.,.
CC1CC=C(c2ccccc2)C(=S)N1 (centres undefined),i,i,i,i,i,.,.,.,.
CCS(=O)(=O)c1nnnn1-c1ccccc1S(C)(=O)=O,i,i,27*,i,i,104.8%*,i,i,i
SMILES,MrgX1 antagonist,RGS4 block,MrgX1 ag,MrgX1 PAM,RGS4 pot,MrgX1 ag reconf,HEK293 Ca flux,HEK293 Ca counter,HEK293 Ca cntr2
COc1ccc(N=C2NC(=O)S/C2=C\c2ccc(N(C)C)cc2)cc1,i,i,26.5*,i,-7.19*,230.3%*,i,i,56.9*
Nc1nc2ccccc2cc1-c1cccs1,i,i,44.9*,i,i,196.3%*,i,i,i
Cc1cc(C)nc(/N=C(\N)Nc2ccc(-c3ccccc3)cc2)n1,i,i,74*,i,-7.1*,300.2%*,i,i,i
CCCn1c(=O)c(C(=O)NNC(=O)c2ccccc2Cl)c(O)c2ccccc21,i,i,97.4*,i,i,307.7%*,i,i,63.7*
O=S(=O)(NCC1(N2CCOCC2)CCCCC1)c1ccc(Cl)cc1C(F)(F)F,i,i,87.6*,i,i,261.2%*,i,i,i
CSc1ccc(C2NC(=O)c3c(sc4c3CCN(C)C4)N2)cc1 (centres undefined),i,i,27.9*,i,i,100.8%*,i,i,i
O=C(CCl)N(c1ccc(Cl)cc1)c1c[nH]c2ccccc12,i,i,29.8*,i,i,145.7%*,i,i,i
O=C(CC(=O)c1c(F)cccc1Cl)c1ccccc1O,i,i,52.9*,i,i,325.6%*,i,i,72.9*
CCOc1ccc(-c2c(=O)n(OCc3ccccn3)c3ccccc3[n+]2[O-])cc1,i,i,i,i,i,.,.,.,.
COc1ccc(NC(=S)N(CCN2CCOCC2)C2CCN(C(C)=O)CC2)cc1Cl,i,i,69.3*,i,i,i,i,i,i
CCN(c1nc(N)c(C(=O)N=C(N)N)nc1Cl)C(C)C,i,i,36.3*,i,i,233.2%*,i,i,i
CC(=O)NCCNC(=O)C1CCC(CNc2nc(=S)[nH]c3ccccc23)CC1 (centres undefined),i,i,i,i,i,.,.,.,.
CCOc1ccccc1NC(=O)c1cc(S(=O)(=O)N2CCOCC2)ccc1C,i,i,i,i,i,.,.,.,.
O=C(O)CCCCCNC(=O)c1ccc(C(=O)NCCCCCC(=O)O)cc1,i,i,i,i,i,.,.,.,.
